Each structure is given as a SMILES string. The source made the active and inactive calls. The rule behind the calls is not given here.

The target of data set [1] is T1, Translocator protein (Homo sapiens, UniProt P30536). Kind of data set: Displacement of [3H]-PK11195 from PBR after 1 hr by scintillation counting.
The subject of data set [2] is MDA-MB-231. Kind of data set: Cellular uptake in human MDA-MB-231 cells at 0.1 uM by fluorescence spectroscopy. In kind it is ADME, cell-based. Conditions: mda-mb-231, 0.1 µM. The method in brief:
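MDA-MB-231 cells. Uptake measured by fluorescence spectroscopy with excitation at 412 nm and emission scanned from 550 to 750 nm (maximum at 678 nm). Conjugate uptake compared with and without the TSPO ligand PK 11195 analogue.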

In data set [3] the target is T1, Translocator protein. Kind of data set: Binding affinity to PBR.
In data set [4] the test system is MDA-MB-231. Kind of data set: Antitumor activity against human MDA-MB-231 cells xenografted in SCID mouse assessed as tumor free mouse at 5 umol/kg measured on day 60. In kind it is functional.
For data set [5], the system named is MDA-MB-231. Kind of data set: Drug level in human MDA-MB-231 cells xenografted in SCID mouse after 24 hrs by microPET analysis. In kind it is functional, cell-based. The method, boiled down:
(§1)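 Scid mice bearing MDA-231 tumours given the 124I-labelled conjugate at 50 μCi (about 40 ng) per mouse. MicroPET coronal emission imaging at 24, 48, 72 and 96 h after injection, plus biodistribution with three mice per group. Mean with standard deviation.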

Data set [6] is described as follows: Drug level in human U87 cells xenografted in BALB/c mouse after 24 hrs […]. The class given is ADME, cell-based, U-87MG ATCC. Conditions: in vivo, in the assay text read “nude mouse” for “BALB/c mouse”. The method, boiled down:
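Nude mice bearing U87 tumours given the 124I-labelled agent. Tumour and organ uptake taken by biodistribution 24 h after injection. Mean with standard deviation.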

The test system of data set [7] is MDA-MB-231. Put plainly: Drug level in human MDA-MB-231 cells xenografted in SCID mouse after 48 to 96 hrs by microPET analysis. The class given is functional, cell-based. Conditions: tested as the 124I-labelled form. The method, boiled down:
as §1

For data set [8], the system named is Blood. Kind of data set: Drug level in […] cells xenografted BALB/c mouse blood after 24 hrs by microPET analysis. Conditions: in vivo. In kind it is ADME, cell-based. The method, boiled down: (§2)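 Balb/c mice bearing EMT6 tumours given the 124I-labelled agent. Uptake in organs and tumour taken by biodistribution 24 h after injection, with microPET coronal emission imaging. Mean with standard deviation.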

Data set [9] relates to Muscle tissue. Kind of data set: Drug level in […] cells xenografted BALB/c mouse muscle after 24 hrs by microPET analysis. In kind it is ADME, cell-based. Conditions: in vivo. The method, boiled down:
as §2

The test system of data set [10] is Spleen. Kind of data set: Drug level in […] cells xenografted BALB/c mouse spleen after 24 hrs by microPET analysis. The class given is ADME, cell-based. Conditions: in vivo. The method in brief:
as §2

Data set [11] concerns Kidney. Kind of data set: Drug level in […] cells xenografted BALB/c mouse kidney after 24 hrs by microPET analysis. The class given is ADME, cell-based. Conditions: in vivo. The method in brief: as §2
In data set [12] the test system is Lung. Put plainly: Drug level in […] cells xenografted BALB/c mouse lungs after 24 hrs by microPET analysis. The class given is ADME, cell-based. Conditions: in vivo. The method, boiled down: as §2
Data set [13] concerns Heart. Kind of data set: Drug level in […] cells xenografted BALB/c mouse heart after 24 hrs by microPET analysis. In kind it is ADME, cell-based. Conditions: in vivo. The method in brief: as §2
Data set [14] relates to Liver. Kind of data set: Drug level in […] cells xenografted BALB/c mouse liver after 24 hrs by microPET analysis. In kind it is ADME, cell-based. Conditions: in vivo. The method in brief:
as §2

The nature of data set [15]: Drug level in […] cells xenografted BALB/c mouse gut after 24 hrs by microPET analysis. The class given is ADME, cell-based. Conditions: in vivo. The method, boiled down: as §2
The subject of data set [16] is Stomach. Kind of data set: Drug level in […] cells xenografted BALB/c mouse stomach after 24 hrs by microPET analysis. In kind it is ADME, cell-based. Conditions: in vivo. The method in brief: as §2
Data set [17] deals with Brain. Put plainly: Drug level in […] cells xenografted BALB/c mouse brain after 24 hrs by microPET analysis. The class given is ADME, cell-based. Conditions: in vivo. The method, boiled down: as §2

T1 sequence (P30536 whole entry): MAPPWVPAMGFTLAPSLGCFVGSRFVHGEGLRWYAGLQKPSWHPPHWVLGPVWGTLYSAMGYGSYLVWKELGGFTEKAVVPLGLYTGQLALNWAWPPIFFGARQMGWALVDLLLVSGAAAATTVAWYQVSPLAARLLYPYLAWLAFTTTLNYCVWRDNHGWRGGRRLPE

As to `C=Cc1c(C)c2cc3nc(c4c5[nH]c(cc6nc(cc1[nH]2)C(C)=C6CC)c(C)c5C(=O)C4)[C@@H](CCC(=O)NCCCCCCNC(=O)c1cc2ccccc2c(-c2ccccc2I)n1)[C@@H]3C`, the IC50 in data set [1] came out at 310 nM. In addition, in [2], the Drug uptake result is “Active”. Also, the Kd in [3] is 40 nM. For the same compound, the Activity in data set [4] was found to be 20%. Besides, in data set [5], the Drug uptake result is “Active”.
In [1], `C=Cc1c(C)c2cc3nc(c4c5[nH]c(cc6nc(cc1[nH]2)C(C)=C6CC)c(C)c5C(=O)C4)[C@@H](CCC(=O)NCCN)[C@@H]3C` came in with an IC50 of 5600 nM.
As to `CCC(C)N(C)C(=O)c1cc2ccccc2c(-c2ccccc2[124I])n1` (stereo unspecified), the Drug uptake result in data set [6] was “Not Active”.
With `CCCCCCOC(C)c1c(C)c2cc3nc(c4c5[nH]c(cc6nc(cc1[nH]2)C(C)=C6CC)c(C)c5C(=O)C4)[C@@H](CCC(=O)NCCCCCCNC(=O)c1cc2ccccc2c(-c2ccccc2I)n1)[C@@H]3C` (stereo partly specified), the Drug uptake result in data set [5] and in [7] was “Active” in each case.
`C=Cc1c(C)c2cc3nc(c4c5[nH]c(cc6nc(cc1[nH]2)C(C)=C6CC)c(C)c5C(=O)C4)[C@@H](CCC(=O)N(C)CCN(C)C(=O)c1cc2ccccc2c(-c2ccccc2I)n1)[C@@H]3C` had an IC50 in data set [1] of 1000 nM. This counts as single-digit micromolar.
In data set [1], `C=Cc1c(C)c2cc3nc(c4c5[nH]c(cc6nc(cc1[nH]2)C(C)=C6CC)c(C)c5C(=O)C4)[C@@H](CCC(=O)N(C)CCCCCCN(C)C(=O)c1cc2ccccc2c(-c2ccccc2I)n1)[C@@H]3C` gave a half-maximal inhibitory concentration (IC50) of 210 nM.
In turn, `CCC(C)N(C)C(=O)c1cc2ccccc2c(-c2ccccc2I)n1` (stereo unspecified) gave an IC50 in data set [1] of 620 nM. The Drug uptake entry in data set [8], in [9], in [10], in [11], in [12] and in data set [13] was “Not Active” each time. The Drug uptake entry in data set [14], in [15], in data set [16] and in [17] was “Not Active” in each case.
Regarding `C=Cc1c(C)c2cc3nc(c4c5[nH]c(cc6nc(cc1[nH]2)C(C)=C6CC)c(C)c5C(=O)C4)[C@@H](CCC(=O)NCCNC(=O)c1cc2ccccc2c(-c2ccccc2I)n1)[C@@H]3C`, the IC50 in data set [1] worked out at 2200 nM. This counts as single-digit micromolar.
In [1], `C=Cc1c(C)c2cc3nc(c4c5[nH]c(cc6nc(cc1[nH]2)C(C)=C6CC)c(C)c5C(=O)C4)[C@@H](CCC(=O)NCCCCCCN)[C@@H]3C` came in with an IC50 of 25000 nM. In [2], the Drug uptake result is on record as “Active”. Moreover, the Activity in data set [4] is given as 0%.

(Values after ChEMBL document CHEMBL1671831, “TSPO 18 kDa (PBR) Targeted Photosensitizers for Cancer Imaging (PET) and PDT” (ACS Med Chem Lett, 2011).)
